The target of assay [1] is T1, Myeloblastin (Homo sapiens) (UniProt P24158).
T1 sequence (whole entry): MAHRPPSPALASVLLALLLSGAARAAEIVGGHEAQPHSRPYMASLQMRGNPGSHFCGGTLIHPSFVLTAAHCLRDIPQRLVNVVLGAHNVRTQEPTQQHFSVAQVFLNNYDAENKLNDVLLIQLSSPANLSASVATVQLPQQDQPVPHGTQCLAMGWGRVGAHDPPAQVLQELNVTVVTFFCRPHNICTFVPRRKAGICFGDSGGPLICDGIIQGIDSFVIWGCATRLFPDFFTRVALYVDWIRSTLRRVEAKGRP
Briefly: Evaluated for the inhibition of Human leukocyte Proteinase 3 (PR-3). The method, boiled down:
(§1)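 PR-3 purified from polymorphonuclear leukocyte granules. Inhibitor in DMSO was incubated with enzyme in 0.1 M phosphate, pH 6.5, in a constant-temperature bath. Aliquots taken over time went into BOC-Ala-p-nitrophenol (20 mM acetonitrile stock) in phosphate buffer. After 30 s, A347.5 was read for 1 min. kobs came from ln(vt/v0) versus time and is reported as kobs/[I] (M-1 s-1).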

In assay [2] the target is T1, Myeloblastin (Homo sapiens). Nature of the assay: Evaluated for the inhibition of Human leukocyte Proteinase 3 (PR-3) following a 10-min incubation with a 50-fold excess of inhibitor. Particulars: concentration not given here.
Assay [3] addresses T2, Neutrophil elastase (Homo sapiens) (UniProt P08246).
T2 sequence (whole entry): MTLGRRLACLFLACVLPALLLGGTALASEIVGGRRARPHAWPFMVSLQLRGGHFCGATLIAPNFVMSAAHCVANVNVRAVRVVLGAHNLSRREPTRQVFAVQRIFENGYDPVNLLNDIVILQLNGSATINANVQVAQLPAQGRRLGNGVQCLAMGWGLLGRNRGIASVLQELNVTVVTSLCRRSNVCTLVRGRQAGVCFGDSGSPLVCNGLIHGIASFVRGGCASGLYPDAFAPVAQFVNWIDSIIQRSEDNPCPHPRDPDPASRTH
Briefly: Evaluated for the inhibition of Human leukocyte elastase.

The target of assay [4] is T1, Myeloblastin (Homo sapiens). Nature of the assay: Evaluated for the inhibition of Human leukocyte Proteinase 3 (PR-3); Inactive. The method, boiled down:
as §1

Each structure is given as a SMILES string. The source made the active and inactive calls. The rule behind the calls is not given here. Bounds are passed on as bounds.

In assay [1], `CC1CC(=O)N(OS(=O)(=O)/C=C/c2ccccc2)C1=O` (stereo not drawn) came in with a K obs / 1 of 4500 M⁻¹ s⁻¹.
`CC(C)CC1CC(=O)N(OS(C)(=O)=O)C1=O` (stereo not drawn): in assay [1], the K obs / 1 came out at 1200 M⁻¹ s⁻¹.
One may read the inhibition as the share of the control response that was lost under treatment. Lower therefore signals little suppression. `O=C1CCC(=O)N1OS(=O)(=O)/C=C/c1ccccc1` showed an inhibition in assay [2] below 35%.
With `CCCC1CC(=O)N(OS(C)(=O)=O)C1=O` (stereo not drawn), the K obs / 1 in assay [3] and in assay [1] was 8600 M⁻¹ s⁻¹ each time.
Molecule `CC(C)C1CC(=O)N(OS(C)(=O)=O)C1=O` (stereo not drawn) registered a K obs / 1 in assay [1] of 2200 M⁻¹ s⁻¹.
As to `CCCCC1CC(=O)N(OS(C)(=O)=O)C1=O` (stereo not drawn), the K obs / 1 in assay [3] amounted to 4100 M⁻¹ s⁻¹; in assay [1], 800 M⁻¹ s⁻¹.
`CC(C)C1CC(=O)N(OS(=O)(=O)/C=C/c2ccccc2)C1=O` (stereo not drawn): the K obs / 1 was 100000 M⁻¹ s⁻¹ in assay [3] and 8100 M⁻¹ s⁻¹ in assay [1].
Regarding `CS(=O)(=O)ON1C(=O)CC(Cc2ccccc2)C1=O` (stereo not drawn), in assay [3], the K obs / 1 worked out at 1100 M⁻¹ s⁻¹. Moreover, in assay [4], the “K obs / 1” value was “inactive”.
In assay [2], `O=C1CC(Cc2ccccc2)C(=O)N1OS(=O)(=O)/C=C/c1ccccc1` (stereo not drawn) returned an inhibition below 35%.
Molecule `CC1CC(=O)N(OS(C)(=O)=O)C1=O` (stereo not drawn) showed a K obs / 1 in assay [1] of 2300 M⁻¹ s⁻¹.
Molecule `CC(C)CC1CC(=O)N(OS(=O)(=O)/C=C/c2ccccc2)C1=O` (stereo not drawn) gave a K obs / 1 in assay [1] of 10400 M⁻¹ s⁻¹.
For `CS(=O)(=O)ON1C(=O)CCC1=O`, the “K obs / 1” value in assay [4] is “inactive”.
`CCC1CC(=O)N(OS(C)(=O)=O)C1=O` (stereo not drawn) had a K obs / 1 in assay [1] of 13400 M⁻¹ s⁻¹.
On to `CCCCC1CC(=O)N(OS(=O)(=O)/C=C/c2ccccc2)C1=O` (stereo not drawn), for which the K obs / 1 in assay [1] was determined as 3800 M⁻¹ s⁻¹.

The values above are taken from ChEMBL document CHEMBL1125156, “Inhibitors of human leukocyte proteinase-3” (J Med Chem, 1990).
